Assay results from ChEMBL document CHEMBL2177058 (J Med Chem, 2012).
pEC50, pIC50, pKi: −log10 of the molar value. Activity calls are given as the source filed them. No cut-off for these calls is given here.

Columns and labels:
[1] = biological target: D(2) dopamine receptor (Homo sapiens, UniProt P14416); experiment: biochemical; format: cell-based, CHOp
[2] = biological target: D(3) dopamine receptor (Homo sapiens, UniProt P35462); experiment: Displacement of [3H]YM-09151-2 from human dopamine D3 receptor expressed in CHOp cells; format: cell-based
[3] = biological target: D(1A) dopamine receptor (Homo sapiens, UniProt P21728); experiment: Displacement of [3H]SCH-23390 from human dopamine D1 receptor expressed in LHD1 cells; format: cell-based
[4] = biological target: T1, Kappa-type opioid receptor (Homo sapiens, UniProt P41145); experiment: Agonist activity at human kappa opioid receptor expressed in CHO cell membranes incubated for 60 mins by [35S]GTPgammaS binding assay; format: functional
[5] = biological target: Delta-type opioid receptor (Homo sapiens, UniProt P41143); experiment: Displacement of [3H]pCl-DPDPE from human delta opioid receptor expressed in CHO cell membranes incubated for 60 mins by liquid scintillation counting
[6] = biological target: Mu-type opioid receptor (Homo sapiens, UniProt P35372); experiment: Displacement of [3H]DAMGO from human mu opioid receptor expressed in CHO cell membranes incubated for 60 mins by liquid scintillation counting
[7] = biological target: T1, Kappa-type opioid receptor; experiment: Displacement of [3H]U69,593 from human kappa opioid receptor expressed in CHO cell membranes incubated for 60 mins by liquid scintillation counting
[8] = biological target: Kappa-type opioid receptor (Cavia porcellus, UniProt P41144); experiment: Displacement of [3H]ethylketocyclazocine from kappa opioid receptor in guinea pig brain
[9] = system: Mus musculus; experiment: Analgesic activity in CD1 mouse assessed as inhibition of acetic acid induced writhing at 2.5 mg/kg, sc dosed 30 mins before acetic acid challenge in presence of 20 mg/kg, sc KOP receptor antagonist nor-BNI; format: functional, organism-based
[10] = system: Mus musculus; experiment: Analgesic activity in CD1 mouse assessed as inhibition of acetic acid induced writhing dosed subcutaneously 30 mins before acetic acid challenge; format: functional
In short: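 Mice received the drug subcutaneously across a range of doses, then underwent the acetic acid induced writhing test. Inhibition of writhing was scored against a control group. Data are mean SEM, n = 5−6 mice per group. ED₅₀ was taken from the dose–response curve.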

Chain of Delta-type opioid receptor (P41143 whole entry): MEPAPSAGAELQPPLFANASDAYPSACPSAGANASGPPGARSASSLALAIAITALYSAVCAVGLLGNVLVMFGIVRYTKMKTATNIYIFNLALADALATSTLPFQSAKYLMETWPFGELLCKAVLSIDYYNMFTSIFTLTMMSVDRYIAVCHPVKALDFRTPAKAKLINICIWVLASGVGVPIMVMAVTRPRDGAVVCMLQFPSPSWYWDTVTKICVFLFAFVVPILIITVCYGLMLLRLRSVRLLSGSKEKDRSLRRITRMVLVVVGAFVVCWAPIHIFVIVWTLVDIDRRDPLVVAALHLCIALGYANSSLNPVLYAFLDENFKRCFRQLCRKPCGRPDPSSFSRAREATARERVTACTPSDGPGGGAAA
Chain of D(2) dopamine receptor (P14416 whole entry): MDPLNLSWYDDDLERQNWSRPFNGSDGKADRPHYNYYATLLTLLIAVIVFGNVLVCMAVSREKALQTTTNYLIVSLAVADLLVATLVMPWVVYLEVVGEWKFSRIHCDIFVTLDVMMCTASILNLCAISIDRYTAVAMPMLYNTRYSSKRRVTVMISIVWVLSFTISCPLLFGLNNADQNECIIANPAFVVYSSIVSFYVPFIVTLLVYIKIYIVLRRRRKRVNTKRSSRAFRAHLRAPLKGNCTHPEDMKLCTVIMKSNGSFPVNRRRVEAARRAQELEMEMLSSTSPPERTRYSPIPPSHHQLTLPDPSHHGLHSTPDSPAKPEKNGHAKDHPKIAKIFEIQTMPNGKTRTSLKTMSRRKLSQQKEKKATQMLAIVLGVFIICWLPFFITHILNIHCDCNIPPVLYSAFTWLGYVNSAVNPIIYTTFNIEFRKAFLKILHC
T1 sequence (P41145 whole entry): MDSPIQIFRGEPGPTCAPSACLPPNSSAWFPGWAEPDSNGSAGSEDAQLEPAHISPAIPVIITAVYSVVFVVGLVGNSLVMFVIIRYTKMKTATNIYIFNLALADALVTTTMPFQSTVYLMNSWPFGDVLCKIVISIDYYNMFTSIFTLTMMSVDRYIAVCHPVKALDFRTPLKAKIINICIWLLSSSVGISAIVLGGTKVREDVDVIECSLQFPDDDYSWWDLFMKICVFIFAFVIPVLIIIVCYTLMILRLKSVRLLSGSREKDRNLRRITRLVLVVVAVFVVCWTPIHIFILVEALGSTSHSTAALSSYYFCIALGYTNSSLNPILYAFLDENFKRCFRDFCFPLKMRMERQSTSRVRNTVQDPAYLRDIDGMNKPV
Chain of Mu-type opioid receptor (P35372 whole entry): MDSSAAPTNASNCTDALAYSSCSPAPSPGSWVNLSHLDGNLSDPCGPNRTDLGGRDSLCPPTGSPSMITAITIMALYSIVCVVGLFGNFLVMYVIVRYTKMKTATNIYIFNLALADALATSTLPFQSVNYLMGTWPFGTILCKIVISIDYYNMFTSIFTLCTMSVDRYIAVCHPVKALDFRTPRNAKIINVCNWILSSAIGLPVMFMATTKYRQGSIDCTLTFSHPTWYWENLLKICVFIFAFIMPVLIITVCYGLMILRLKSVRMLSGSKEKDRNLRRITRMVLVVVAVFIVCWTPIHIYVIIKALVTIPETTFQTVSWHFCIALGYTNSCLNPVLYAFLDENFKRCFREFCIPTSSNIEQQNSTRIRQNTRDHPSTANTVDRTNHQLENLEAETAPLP
Chain of D(1A) dopamine receptor (P21728 whole entry): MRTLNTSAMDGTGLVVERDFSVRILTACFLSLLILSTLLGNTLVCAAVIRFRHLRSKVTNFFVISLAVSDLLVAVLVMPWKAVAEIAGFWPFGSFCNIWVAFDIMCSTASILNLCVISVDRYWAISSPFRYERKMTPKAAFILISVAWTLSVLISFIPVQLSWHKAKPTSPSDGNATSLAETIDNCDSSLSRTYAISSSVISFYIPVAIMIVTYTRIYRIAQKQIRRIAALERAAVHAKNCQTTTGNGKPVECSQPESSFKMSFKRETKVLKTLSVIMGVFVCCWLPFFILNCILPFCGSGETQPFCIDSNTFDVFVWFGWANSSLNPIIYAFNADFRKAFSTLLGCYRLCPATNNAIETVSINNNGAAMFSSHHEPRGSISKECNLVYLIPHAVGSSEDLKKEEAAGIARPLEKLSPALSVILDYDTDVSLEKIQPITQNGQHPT
Chain of D(3) dopamine receptor (P35462 whole entry): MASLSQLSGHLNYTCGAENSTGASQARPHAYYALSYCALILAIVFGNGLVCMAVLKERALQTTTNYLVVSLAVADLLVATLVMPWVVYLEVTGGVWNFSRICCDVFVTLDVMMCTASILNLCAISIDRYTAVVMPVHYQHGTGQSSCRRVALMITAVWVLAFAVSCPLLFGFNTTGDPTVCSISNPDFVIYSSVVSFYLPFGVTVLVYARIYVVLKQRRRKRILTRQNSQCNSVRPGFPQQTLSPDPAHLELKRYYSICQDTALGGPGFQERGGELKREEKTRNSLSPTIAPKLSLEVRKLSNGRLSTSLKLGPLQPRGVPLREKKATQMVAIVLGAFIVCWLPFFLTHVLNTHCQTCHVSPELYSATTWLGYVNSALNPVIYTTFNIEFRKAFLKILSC
Chain of Kappa-type opioid receptor (Cavia porcellus, UniProt P41144) (P41144 whole entry): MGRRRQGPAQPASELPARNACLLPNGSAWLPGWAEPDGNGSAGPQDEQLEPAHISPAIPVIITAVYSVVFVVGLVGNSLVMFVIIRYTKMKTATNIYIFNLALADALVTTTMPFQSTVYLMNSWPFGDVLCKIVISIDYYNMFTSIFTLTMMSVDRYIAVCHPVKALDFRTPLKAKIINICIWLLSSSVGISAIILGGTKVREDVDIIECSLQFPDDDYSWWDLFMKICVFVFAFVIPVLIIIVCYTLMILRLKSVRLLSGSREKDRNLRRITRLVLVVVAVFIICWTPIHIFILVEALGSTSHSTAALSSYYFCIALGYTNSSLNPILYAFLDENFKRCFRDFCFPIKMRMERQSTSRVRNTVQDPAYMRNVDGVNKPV

Structure (SMILES) | pEC50 [4] | pKi [6] | pKi [7] | pKi [1] | pKi [2] | pKi [3] | pKi [5] | pIC50 [8] | Activity [9] | Activity [10] | ED50 ([10]; CD1, sc)
Oc1cccc(CCN(CCc2ccccc2)CC2CC2)c1 | – | – | – | 6.93 | 6.77 | < 5.00 | < 5.00 | – | – | – | –
CCCN(CCc1ccccc1)CCc1cccc(O)c1 | 7.31 | 6.23 | 8.09 | 7.19 | 7.66 | < 5.00 | 5.43 | 7.24 | – | – | –
CCCCN(CCc1ccccc1)CCc1cccc(O)c1 | 7.34 | 6.39 | 7.96 | 5.91 | 5.94 | < 5.00 | 5.61 | – | – | – | –
Oc1cccc(CCN(CCc2ccccc2)CC2CCC2)c1 | – | – | – | 6.35 | 6.55 | < 5.00 | < 5.00 | – | inactive | Dose-dependent effect | 1.91 mg/kg

Further lines, with some results ahead:

pEC50 [4] | pKi [6] | pKi [7] | Structure (SMILES) | pKi [1] | pKi [2] | pKi [3] | pKi [5] | pIC50 [8] | Activity [9] | Activity [10] | ED50 ([10]; CD1, sc)
6.19 | 6.10 | 6.85 | CCCCCCN(CCc1ccccc1)CCc1cccc(O)c1 | 6.08 | 5.94 | < 5.00 | 5.45 | – | – | – | –
7.06 | 6.49 | 7.90 | CCCCCN(CCc1ccccc1)CCc1cccc(O)c1 | 5.85 | 5.96 | < 5.00 | 5.88 | – | – | – | –
